Laboratory results from ChEMBL document CHEMBL1153016, “Dopamine- and tyramine-based derivatives of triazenes: activation by tyrosinase and implications for prodrug design” (Eur J Med Chem, 2009).

T1: Tyrosinase (Agaricus bisporus) (UniProt O42713)
T1 sequence (whole entry): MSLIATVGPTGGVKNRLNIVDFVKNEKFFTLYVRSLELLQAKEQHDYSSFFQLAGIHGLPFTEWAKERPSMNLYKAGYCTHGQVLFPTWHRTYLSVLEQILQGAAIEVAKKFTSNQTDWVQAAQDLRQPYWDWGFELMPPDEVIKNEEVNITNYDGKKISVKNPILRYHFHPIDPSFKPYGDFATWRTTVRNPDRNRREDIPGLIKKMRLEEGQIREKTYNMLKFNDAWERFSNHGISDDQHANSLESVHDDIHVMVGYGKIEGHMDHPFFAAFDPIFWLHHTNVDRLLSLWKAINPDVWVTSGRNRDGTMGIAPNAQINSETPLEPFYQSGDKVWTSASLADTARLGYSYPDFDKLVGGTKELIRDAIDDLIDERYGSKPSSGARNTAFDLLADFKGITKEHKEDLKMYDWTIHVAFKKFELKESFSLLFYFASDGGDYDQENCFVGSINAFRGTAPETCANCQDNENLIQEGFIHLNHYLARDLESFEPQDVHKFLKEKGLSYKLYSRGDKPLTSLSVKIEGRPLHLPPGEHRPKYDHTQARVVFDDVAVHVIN


How the values were obtained:
[1] = Chemical stability in phosphate buffer of pH 7.4 at 10 uM by HPLC analysis; assay type: physicochemical; conditions: pH 7.4, 10 µM
In short: (§1)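 Hydrolysis at 37 °C in pH 7.4 PBS containing 20% DMSO, substrate 10^-5 M. Aliquots analysed by reversed-phase HPLC with UV at 300 nm to give half-life.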

[2] = Apparent partition coefficient in phosphate buffer of pH 7.4 by HPLC analysis; assay type: physicochemical
In short: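 Log Pexp measured at room temperature in 1-octanol/pH 7.4 phosphate buffer, phases mutually pre-saturated. Compound dissolved in octanol and shaken 30 min to equilibrium. Each phase analysed by HPLC, octanol phase first diluted 1:10 in acetonitrile. P taken as the ratio of octanol to buffer peak area.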

tyrosinase = test: Stability assessed as half life at 50 uM by HPLC analysis in presence of mushroom tyrosinase; assay type: ADME
In short: (§2)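 Mushroom tyrosinase at 100U/mL in pH 7.4 phosphate buffer (2.4 mL) with DMSO (0.6 mL), 37 °C. Prodrug added from 10^-2 M stock, final substrate 5 x 10^-5 M, incubated with gentle stirring. Consumption followed by HPLC with UV at 300 nm, giving half-life of activation. Km and Vmax determined; turnover number derived from Vmax.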

Plasma = test: Stability in 80% human plasma at 10 uM by HPLC analysis; assay type: ADME, cell-free
In short: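 Pooled heparinised human plasma from healthy donors, stored at –70 °C, diluted to 80% (v/v) with pH 7.4 isotonic phosphate buffer. Substrate 10^-5 M, incubated at 37 °C. At intervals, 200 µL aliquots quenched in 400 µL acetonitrile and centrifuged; supernatant analysed by HPLC for substrate and products to give half-life.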

Homo sapiens = organism: Homo sapiens; test: Stability assessed as hydrolytic half life in 80% human plasma at 10 uM by HPLC analysis
[3] = target: T1, Tyrosinase (Agaricus bisporus); test: Binding affinity to Mushroom tyrosinase assessed as compound turnover by HPLC analysis; in short: as §2
[4] = Ratio of chemical stability in phosphate buffer of pH 7.4 to chemical stability in human plasma; assay type: ADME
[5] = Chemical stability of the assessed as hydrolytic half life in phosphate buffer of pH 7.4 at 10 uM by HPLC analysis; assay type: physicochemical; in short: as §1
[6] = substrate: CN(/N=N/c1ccc(C#N)cc1)C(=O)NCCc1ccc(O)cc1; test: (§3) Activity at mushroom tyrosinase; conditions: Agaricus bisporus; in short: as §2
[7] = substrate: CCOC(=O)c1ccc(/N=N/N(C)C(=O)NCCc2ccc(O)c(O)c2)cc1; test: as §3; conditions: Agaricus bisporus; in short: as §2

| Molecule | Stability [1] | logD [2] | half-life at 50 µM (tyrosinase) | Stability (Plasma) | half-life at 10 µM (Homo sapiens) | Activity [3] | Ratio [4] | half-life at 10 µM [5] | further results |
| --- | --- | --- | --- | --- | --- | --- | --- | --- | --- |
| CC(=O)c1ccc(/N=N/N(C)C(=O)NCCc2ccc(O)cc2)cc1 | 15 days | 3.25 | 0.217 h | 2 days |  |  |  |  |  |
| CCOC(=O)c1ccc(/N=N/N(C)C(=O)NCCc2ccc(O)cc2)cc1 | 15 days | 3.96 | 0.215 h |  | 71.5 h |  |  |  |  |
| NCCc1ccc(O)cc1 |  |  |  |  |  | 25.9 s⁻¹ |  |  |  |
| CC(=O)c1ccc(/N=N/N(C)C(=O)NCCc2ccc(O)c(O)c2)cc1 |  | 3.24 | 0.165 h |  | 9.3 h |  | 1.5 | 15.1 h |  |
| Cc1ccc(/N=N/N(C)C(=O)NCCc2ccc(O)cc2)cc1 |  | 3.9 | 0.303 h | 2 days |  |  |  | 364 h |  |
| NCCc1ccc(O)c(O)c1 |  |  |  |  |  | 439 s⁻¹ |  |  |  |
| CCOC(=O)c1ccc(/N=N/N(C)C(=O)NCCc2ccc(O)c(O)c2)cc1 |  | 3.78 | 0.102 h |  | 14.7 h | 6 s⁻¹ | 1.5 | 20.8 h |  |
| Cc1ccc(/N=N/N(C)C(=O)NCCc2ccc(O)c(O)c2)cc1 | 2 days | 4.17 | 0.14 h |  | 5.66 h |  | 1.5 |  |  |
| CN(/N=N/c1ccc(C#N)cc1)C(=O)NCCc1ccc(O)cc1 | 15 days | 2.89 | 0.197 h | 2 days |  | 0.6 s⁻¹ |  |  |  |
| Tyrosinase (Agaricus bisporus), O42713 (protein) MSLIATVGPTGGVKNRLNIVDFVKNEKFFTLYVRSLELLQAKEQHDYSSFFQLAGIHGLPFTEWAKERPSMNLYKAGYCTHGQVLFPTWHRTYLSVLEQILQGAAIEVAKKFTSNQTDWVQAAQDLRQPYWDWGFELMPPDEVIKNEEVNITNYDGKKISVKNPILRYHFHPIDPSFKPYGDFATWRTTVRNPDRNRREDIPGLIKKMRLEEGQIREKTYNMLKFNDAWERFSNHGISDDQHANSLESVHDDIHVMVGYGKIEGHMDHPFFAAFDPIFWLHHTNVDRLLSLWKAINPDVWVTSGRNRDGTMGIAPNAQINSETPLEPFYQSGDKVWTSASLADTARLGYSYPDFDKLVGGTKELIRDAIDDLIDERYGSKPSSGARNTAFDLLADFKGITKEHKEDLKMYDWTIHVAFKKFELKESFSLLFYFASDGGDYDQENCFVGSINAFRGTAPETCANCQDNENLIQEGFIHLNHYLARDLESFEPQDVHKFLKEKGLSYKLYSRGDKPLTSLSVKIEGRPLHLPPGEHRPKYDHTQARVVFDDVAVHVIN |  |  |  |  |  |  |  |  | Km [6]: 310 µM; Vmax [6]: 0.03 mM/min; Km [7]: 710 µM; Vmax [7]: 0.31 mM/min |
